From PMC9647759 (Pharmaceutical Chemistry Journal, 2022) come the findings set out here.

One data set deals with Vero cells. As to the kind of experiment: In vitro cytotoxicity assay on Vero cells. It is filed as cell-based, monkeys. The settings on record: 100 μM, 24 h, 3000 Vero cells/well. An outline of the steps: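 Vero cells, about 3000 per well at 90% confluency, were exposed to the test compound at 100 μM for 24 h at 37°C in a CO2 incubator. The percentage of metabolically active cells was compared with untreated control to give cytotoxicity. Three independent runs were done.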

The subject of another data set is female Wistar rats. As to the kind of experiment: Acute oral toxicity. The conditions noted are these: 100 mg/kg, observed 48 h for mortality. It is filed as in vivo. The method, boiled down: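 Female Wistar rats were fasted overnight, then given the test compound orally as a single 100 mg/kg dose. Animals were watched for signs of morbidity […].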

For `Cc1nc2ccccc2n1CC(=O)NNc1ccccc1` [MBPHYD, 2-(2-methyl-1H-benzimidazol-1-yl)-N′-phenylacetohydrazide], the toxicity in vitro result with Vero cells was “non-toxic”. Further, in the data set on female Wistar rats, the toxicity in vivo entry is given as “non-toxic”.

For `Cc1nc2ccccc2n1CC(=O)NN` [MBNHYD, 2-(2-methyl-1H-benzimidazol-1-yl) acetohydrazide], in the data set with Vero cells, the toxicity in vitro result is “non-toxic”. In addition, the toxicity in vivo result in the data set on female Wistar rats was “non-toxic”.
